Data reported in ChEMBL document CHEMBL3271957 (J Med Chem, 1977).
≈ marks a conversion by molar mass, not a printed value.

How the values were obtained:
[1] = system: Lacticaseibacillus rhamnosus; experiment: Antimicrobial activity against Lactobacillus casei ATCC 7469 assessed as growth inhibition; format: functional
[2] = molecular target: Dihydrofolate reductase (Lactobacillus casei, UniProt P00381); experiment: Inhibition of MTX-resistant Lactobacillus casei dihydrofolate reductase; design: species or system Lacticaseibacillus casei
[3] = molecular target: T1, Thymidylate synthase (Lactobacillus casei, UniProt P00469); experiment: Inhibition of MTX-resistant Lactobacillus casei thymidylate synthetase; design: species or system Lacticaseibacillus casei
T1 sequence (P00469 whole entry): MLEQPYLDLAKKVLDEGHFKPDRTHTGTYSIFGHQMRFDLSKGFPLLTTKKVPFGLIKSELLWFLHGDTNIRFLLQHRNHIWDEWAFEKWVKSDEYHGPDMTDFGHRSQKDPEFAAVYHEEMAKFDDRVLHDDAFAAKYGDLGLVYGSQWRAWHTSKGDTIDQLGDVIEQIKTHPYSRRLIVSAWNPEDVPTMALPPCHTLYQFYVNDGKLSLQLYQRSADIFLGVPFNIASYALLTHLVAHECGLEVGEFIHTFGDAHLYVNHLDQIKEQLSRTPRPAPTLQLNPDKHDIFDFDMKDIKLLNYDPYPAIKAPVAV

[4] = system: CCRF-CEM; experiment: Cytotoxicity against human CCRF-CEM cells; format: functional; conditions: read-out: ID50 (the source's name)
[5] = system: L1210; experiment: Antitumor activity against mouse L1210 cells allografted in BDF/1 hybrid mouse assessed as increase in life span relative to control; format: functional
Summary of the method: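 Male BDF/1 hybrid mice inoculated ip with 10^5 L-1210 leukemia cells; test agents dissolved in 0.1 M phosphate buffer (pH 8), given ip 24 h after implantation (day 1) and on days 4 and 7. Median survival times of treated (T) and control (C) groups compared; % ILS = 100 × (T/C − 1).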

[6] = Toxicity in BDF/1 hybrid mouse xenografted with mouse L1210 cells administered q3d on day 1, 4 and 7; format: organism-based; conditions: in vivo
Summary of the method: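 Male BDF/1 hybrid mice carrying ip-inoculated L-1210 cells (10^5) dosed ip on days 1, 4 and 7 (first dose 24 h post-implant) with compound in 0.1 M phosphate buffer, pH 8. Value expressed as optimal nontoxic dose in mg/kg ×3; where the top level tested was nontoxic, the highest nontoxic dose tested is given.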

[7] = system: Mus musculus; experiment: Toxicity in BDF/1 hybrid mouse xenografted with mouse L1210 cells assessed as optimal nontoxic dose administered q3d on day 1, 4 and 7; format: organism-based; conditions: in vivo
Summary of the method: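 Male BDF/1 hybrid mice received 10^5 L-1210 leukemia cells ip. Test agents in 0.1 M phosphate buffer (pH 8) were given ip 24 h after implantation (day 1) and again on days 4 and 7. The optimal nontoxic dose is expressed as mg/kg × 3; where marked, it is the highest nontoxic dose tested.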

Sequence of Dihydrofolate reductase (P00381 whole entry): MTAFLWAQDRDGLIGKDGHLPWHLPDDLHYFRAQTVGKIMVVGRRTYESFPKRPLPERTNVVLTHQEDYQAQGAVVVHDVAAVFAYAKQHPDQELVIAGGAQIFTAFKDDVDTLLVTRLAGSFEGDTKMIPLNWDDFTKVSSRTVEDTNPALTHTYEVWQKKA

For CN(CC1CNc2nc(N)nc(N)c2N1)c1ccc(C(=O)N[C@@H](CCC(=O)O)C(=O)O)cc1 (some centres not stated), which GI50 [1] is on record?
The GI50 was 0.14 nM.

What about the IC50 [2] of the same compound?
Its IC50 is 200 nM.

And the IC50 [3]?
Its IC50 is 5000 nM.

Which GI50 [1] does the source give for CN(CC1=Nc2c(N)nc(N)nc2N(Cc2ccccc2)C1)c1ccc(C(=O)N[C@@H](CCC(=O)O)C(=O)O)cc1 here?
The GI50 was 0.35 nM.

What about the IC50 [2] of the same compound?
The IC50 was 740 nM.

What about the IC50 [3] of the same compound?
Its IC50 is 8000 nM.

And the IC50 [4]?
The IC50 was 0.78 µg/mL (≈ 1.43 µM).

And the ILS [5]?
Its ILS is 25%.

What about the MTD [6] of the same compound?
The MTD was 400 mg/kg.

Which GI50 [1] does the source give for CCCCCCN1CC(CN(C)c2ccc(C(=O)N[C@@H](CCC(=O)O)C(=O)O)cc2)=Nc2c(N)nc(N)nc21 here?
The GI50 was 0.27 nM.

And the IC50 [2]?
Its IC50 is 1800 nM.

What about the IC50 [3] of the same compound?
Its IC50 is 43000 nM.

And the IC50 [4]?
The IC50 was 0.58 µg/mL (≈ 1.07 µM).

What about the ILS [5] of the same compound?
Its ILS is 0%.

What about the MTD [6] of the same compound?
Its MTD is 400 mg/kg.

Which results are given for CN(CC1=Nc2c(N)nc(N)nc2N(CC2CCCCC2)C1)c1ccc(C(=O)N[C@@H](CCC(=O)O)C(=O)O)cc1?
GI50 [1]: 3.5 nM; IC50 [2]: 870 nM; IC50 [3]: 17000 nM; IC50 [4]: 0.14 µg/mL (≈ 0.253 µM); Activity [7]: 300 mg/kg; ILS [5]: 27%

Which GI50 [1] does the source give for CN(CC1=Nc2c(N)nc(N)nc2N(Cc2ccc(Cl)c(Cl)c2)C1)c1ccc(C(=O)N[C@@H](CCC(=O)O)C(=O)O)cc1 here?
Its GI50 is 19.4 nM.

What about the IC50 [2] of the same compound?
The IC50 was 3600 nM.

What about the IC50 [3] of the same compound?
Its IC50 is 13000 nM.

What about the IC50 [4] of the same compound?
The IC50 was > 1 µg/mL.

And the ILS [5]?
The ILS was 36%.

And the MTD [6]?
Its MTD is 400 mg/kg.

What does the source list for CN(CC1CN(C)c2nc(N)nc(N)c2N1)c1ccc(C(=O)N[C@@H](CCC(=O)O)C(=O)O)cc1 (some centres not stated)?
GI50 [1]: 1.4 nM; IC50 [2]: 2500 nM; IC50 [3]: 39000 nM; IC50 [4]: 0.14 µg/mL (≈ 0.296 µM); Activity [7]: 200 mg/kg; ILS [5]: 9%

Which results are given for CCN1CC(CN(C)c2ccc(C(=O)N[C@@H](CCC(=O)O)C(=O)O)cc2)=Nc2c(N)nc(N)nc21?
GI50 [1]: 0.35 nM; IC50 [2]: 900 nM; IC50 [3]: 20000 nM; IC50 [4]: 0.27 µg/mL (≈ 0.557 µM); ILS [5]: 18%; MTD [6]: 400 mg/kg

With CN(Cc1cnc2nc(N)nc(N)c2n1)c1ccc(C(=O)N[C@@H](CCC(=O)O)C(=O)O)cc1 [METHOTREXATE] as the compound, how does the GI50 [1] read?
Its GI50 is 0.04 nM.

And the IC50 [4]?
The IC50 was 0.018 µg/mL (≈ 0.0396 µM).

What about the Activity [7] of the same compound?
Its Activity is 15 mg/kg.

And the ILS [5]?
Its ILS is 70%.

What does the source list for CN(CC1=Nc2c(N)nc(N)nc2NC1)c1ccc(C(=O)N[C@@H](CCC(=O)O)C(=O)O)cc1?
GI50 [1]: 0.02 nM; IC50 [2]: 20 nM; IC50 [3]: 1000 nM; IC50 [4]: 0.021 µg/mL (≈ 0.046 µM); Activity [7]: 30 mg/kg; ILS [5]: 9%

What does the source list for CN(CC1=Nc2c(N)nc(N)nc2N(Cc2cccc3ccccc23)C1)c1ccc(C(=O)N[C@@H](CCC(=O)O)C(=O)O)cc1?
GI50 [1]: 0.47 nM; IC50 [2]: 4500 nM; IC50 [3]: 16000 nM; IC50 [4]: > 1 µg/mL; ILS [5]: 0%; MTD [6]: 400 mg/kg

Which results are given for CCCCN1CC(CN(C)c2ccc(C(=O)N[C@@H](CCC(=O)O)C(=O)O)cc2)=Nc2c(N)nc(N)nc21?
GI50 [1]: 1.2 nM; IC50 [2]: 380 nM; IC50 [3]: 19000 nM; IC50 [4]: 0.23 µg/mL (≈ 0.449 µM); Activity [7]: 100 mg/kg; ILS [5]: 25%

What does the source list for CN(CC1=Nc2c(N)nc(N)nc2N(C)C1)c1ccc(C(=O)N[C@@H](CCC(=O)O)C(=O)O)cc1?
GI50 [1]: 0.1 nM; IC50 [2]: 140 nM; IC50 [3]: 4000 nM; IC50 [4]: 0.23 µg/mL (≈ 0.489 µM); Activity [7]: 300 mg/kg; ILS [5]: 27%
